# Source: PubChem BioAssay
# RORa activator = activators of human nuclear receptor RORA; P35398; CHO-K1 Gal4-RORA LBD luciferase reporter, luminescence; percent increase over mock-subtracted basal signal; activation, % at 10 µM; 1.5% of 65,000 active; AID 560;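 active = activation above the mean of all tested compounds plus 3 SD, cut at about 49% in these data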;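 also: 0% = DMSO-treated RORA cells and 100% = added signal equal to DMSO minus mock-transfected cells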
# HEK293 NFkB inh = inhibitors of the PMA/ionomycin-induced NF-kB reporter in HEK293 cells. HEK-293 NF-kB luciferase reporter, luminescence. inhibition, % at 3 µM. 0.21% of 62,000 active. AID 465;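 active = inhibition above the mean of all tested compounds plus 3 SD, cut at about 40% in these data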;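 also: 0% = stimulated DMSO wells and 100% = 10 µM reference inhibitor 5653914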
#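 System: NF-kB luciferase reporter HEK-293 cells | Replication: Single test | Control set: DMSO vs reference inhibitor | Evaluation: % inhibition | Schedule: 1 h pretreatment, 16 h stimulation, 37 °C | Probe or stimulus: PMA with ionomycin | Compound dosing: One dose, 3 µM | Detection: Luciferase luminescence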
# Jurkat tox 60K = cytotoxic compounds reducing Jurkat cell viability. Jurkat E6.1 viability, ATP luminescence, 48 h. inhibition, % at 4 µM. 1.2% of 56,000 active. AID 463;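 active = inhibition above the mean inhibition of all tested compounds plus 3 SD, cut at about 28% in these data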
# SF1 activator = activates the human nuclear receptor SF-1 | Q13285 | 1.9% of 65,000 active | activation, % at 10 µM | AID 522 | CHO-K1 Gal4-SF-1 LBD luciferase reporter; % increase over DMSO SF-1-specific signal;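 active = activation above the mean activation of all tested compounds plus 3 SD, cut at about 50% in these data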
# Target sequence (Q13285 whole entry, looked up, the tested form may be a part): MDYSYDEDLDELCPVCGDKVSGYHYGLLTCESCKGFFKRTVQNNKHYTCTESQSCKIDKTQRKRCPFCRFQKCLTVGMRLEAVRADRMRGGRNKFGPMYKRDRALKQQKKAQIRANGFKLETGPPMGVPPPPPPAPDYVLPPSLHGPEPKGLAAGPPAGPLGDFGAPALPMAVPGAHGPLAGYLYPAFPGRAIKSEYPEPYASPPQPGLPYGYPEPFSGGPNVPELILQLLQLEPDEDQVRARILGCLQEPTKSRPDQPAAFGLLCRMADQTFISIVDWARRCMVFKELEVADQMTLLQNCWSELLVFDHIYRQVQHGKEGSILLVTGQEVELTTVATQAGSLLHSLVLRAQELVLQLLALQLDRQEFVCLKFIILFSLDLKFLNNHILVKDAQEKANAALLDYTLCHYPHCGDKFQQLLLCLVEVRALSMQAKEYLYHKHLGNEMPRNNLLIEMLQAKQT
#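 Test system: CHO-K1 cells with Gal4–hSF-1 LBD chimera plus Gal4-driven luciferase; Input: 4,000 cells/well; Compound: 10 µM only; Times: 20 h compound treatment, 37 °C; Measured by: steady-glow luciferase luminescence, read after 15 min reagent incubation; Measure: percent activation versus DMSO; Control set: DMSO and mock-transfected background; Replicates: one test per compound.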
# Numbers without * were called inactive; . = not tested or not shown. Only some compounds are listed: those with a hit (about 3.9% of all), similar ones and a draw of the others.
SMILES,RORa activator,HEK293 NFkB inh,Jurkat tox 60K,SF1 activator
Cc1ccccc1C(=O)Nc1ccc(Br)cn1,67*,-26,24,82*
Clc1ccccc1CSc1ncccn1,0,10,-2,3
c1c2c(cc3sc(N4CCOCC4)nc13)OCO2,34,-47,10,58*
Cc1[nH]c2ccc(CNS(=O)(=O)c3ccc(S(=O)(=O)N4CCOCC4)cc3)cc2c1C,-1,14,.,11
CS(=O)(=O)c1ncc(Cl)c(C(=O)Nc2ccc(N3CCOCC3)cc2)n1,-21,5,62*,-33
Oc1c(CN2CCCCC2)cc(COCc2ccccc2)c2cccnc12,-53,32,34*,-89
On1onc2c3cc(-c4ccccc4)nc3ccc21,-49,-22,98*,-33
CC1CCN(C(=O)CSc2nc3ccccc3[nH]2)CC1,61*,-13,-21,44
CC(=O)c1cc2c(cc1NS(=O)(=O)c1ccc(C)cc1)OCCO2,10,14,76*,13
CS(=O)(=O)N(CC(=O)NCc1ccc2c(c1)OCO2)Cc1ccc(Cl)cc1,-17,3,4,3
O=C(Nc1ccc2c(c1)OCO2)c1cncc(Br)c1,14,.,.,53*
Cc1ccccc1-n1nnnc1SC1CCOC1=O (stereo unspecified),38,17,-2,1
COc1ccc2c(c1OC)C(=O)N(c1nccs1)C2,19,9,-5,75*
COc1ccc(C(=O)Oc2c(CN3CCOCC3)cc(Cl)c3cccnc23)cc1,0,19,16,-15
O=C(Nc1cccc(F)c1)N1CC=C(n2c(=O)[nH]c3ccccc32)CC1,1,12,4,1
COc1cc(C)nc(Nc2nc(C)c(C(C)=O)s2)n1,-10,.,.,-21
O=C(Nc1ccccc1-c1ccccc1)C1CCCN(c2ncccn2)C1 (stereo unspecified),-7,15,-4,2
CCCc1ccc(-c2ccc(F)c(N)c2)nc1,-69,4,60*,-60
CCOc1ccc(-c2nnc(-c3ccncc3)o2)cc1,36,-30,11,39
Cc1cc(N2CCN(C(c3ccccc3)c3ccc(Cl)cc3)CC2)n2ncnc2n1 (stereo unspecified),-10,10,-1,22
COCC(=O)Nc1nc2ccc(S(C)(=O)=O)cc2s1,38,-1,-10,30
CN1CCN(/C=N/c2sc3c(c2C#N)CCCCC3)CC1,34,.,.,54*
O=C(OCCN1CCCCC1)c1cc2ccccc2o1,-6,14,.,-13
O=S(=O)(C/C(=C/CO)S(=O)(=O)c1ccccc1)c1ccccc1,-89,18,98*,-96
CCCc1cc(=O)n2[nH]c(-c3ccc(C)cc3)cc2n1,79*,-19,0,26
SMILES,RORa activator,HEK293 NFkB inh,Jurkat tox 60K,SF1 activator
Cc1ccc(C2=N/C(=C/N3CCOCC3)C(=O)O2)cc1,34,-2,-4,55*
CC(C)Oc1ccc(NC(=O)Oc2ccccc2)cc1,39,-2,-5,52*
COC(=O)c1ccc(NC(=O)c2cccc(OC)c2)cc1,49*,-2,14,11
CCn1c(=O)cc(OCC(=O)Nc2ccc(Cl)cn2)c2ccccc21,-16,-3,-3,-12
Cc1ccc(NC(=O)C2C3C=CC4(CN(Cc5cccnc5)C(=O)C24)O3)cc1F (stereo unspecified),6,-8,3,-1
CCN1CCCC1CNC(=O)c1ccc(CS(=O)(=O)c2ccccc2C)o1 (stereo unspecified),-6,12,3,-8
COc1ccc(C(=O)Nc2ccc(Cl)cn2)cc1Cl,48,-2,5,45
O=C(CC(Nc1ccc(F)cc1)C(=O)O)c1ccccc1 (stereo unspecified),62*,-31,-4,42
O=C(c1cc2ncc(Br)cn2n1)N1CCN(C(=O)c2ccco2)CC1,21,11,-8,0
CCOC(=O)c1cccc(NC(=O)c2cnccn2)c1,-10,11,-8,-3
O=C(Nc1cccc(-c2cn3ccccc3n2)c1)c1cnccn1,46,8,.,52*
CCCN1C(=O)c2ccccc2NC1c1ccc(OC)cc1OC (stereo unspecified),-12,20,0,-7
COc1ccc(C(NC(C)=O)c2ccc3cccnc3c2O)c(OC)c1 (stereo unspecified),-49,31,86*,-82
Cc1nc(SCCCSc2n[nH]c(C)n2)n[nH]1,-1,8,-3,-13
CCOC(=O)c1[nH]c(C)c(C(=O)Nc2ccc(C)c(Cl)c2)c1C,20,8,6,15
COc1ccc(-c2cc(C(=O)OCC(=O)N(C)C)c3ccccc3n2)cc1,-1,4,-3,-11
CCOc1ccccc1N1CCN(Cc2cccc(OC)c2O)CC1,-3,-3,4,7
C/C(N)=C(/C#N)C(=O)COC(=O)c1cc(C)n(-c2ccc(F)cc2)c1C,67*,-39,31,65*
CCCNC(=O)c1cc(-c2ccco2)on1,36,-56,11,34
CC(O)CNc1nc2c(c(=O)n(C)c(=O)n2C)n1Cc1cccc(Br)c1 (stereo unspecified),2,6,28*,25
Cc1ccc(OCc2nc(-c3ccccc3)no2)c(C)c1,40,-16,0,59*
O=C(CCN1CCCCC1)NCC1OCCc2ccccc21 (stereo unspecified),-20,20,6,-8
Clc1ccccc1-c1nc(-c2ccccc2)n[nH]1,61*,-29,6,18
O=CNC(=O)c1ccccc1C(=O)O,1,.,.,2
COC(=O)CN1CCN(C(=O)c2ccc(F)cc2)c2ccccc2C1,-3,5,-6,6
SMILES,RORa activator,HEK293 NFkB inh,Jurkat tox 60K,SF1 activator
CCOC(=O)c1cnc(SCC(=O)Nc2ccc(NC(=O)CC)c(OC)c2)nc1N,-6,9,-2,13
CCOC(=O)Nc1c(C(=O)OC)[nH]c2cc(OC)ccc12,-6,20,43*,9
Oc1ccc(-c2nc3cnccn3c2Nc2ccc3c(c2)OCCO3)cc1,53*,18,-2,27
CCOC(=O)c1sc(=NC(=O)c2cccc(OC)c2)n(C)c1C,33,-28,-4,57*
CCCOc1ccc(C(=O)Nc2ccc(N(C)C)cc2)cc1,56*,3,6,30
C[C@H](NC(=O)Nc1ccc2c(c1)OCCO2)C(=O)O,-7,-6,-8,2
Clc1cccc2sc(N3CCOCC3)nc12,1,-8,7,36
O=C1OCCC1Sc1nc2ccccc2s1 (stereo unspecified),-19,11,-6,3
CN(C(=O)c1cccnc1)c1nnc(-c2cnccn2)s1,18,13,8,13
CCn1cc(C(=O)NCCCN(C)c2ccccc2)c(=O)c2cc(S(=O)(=O)N(C)C)ccc21,20,6,-6,1
